Published values pooled from the literature.
Protocols differ between the studies behind these lines.
Effect on: cell growth or viability

Structure (SMILES) | cell line | technique | time | IC50 [µM]
COc1ccc2c(C(=O)C(C#N)=Cc3cn(Cc4ccc(Cl)cc4)c4ccccc34)c[nH]c2c1 | MIA PaCa-2 | MTT | 48 h | 7.9
O=C(CSc1nc2ccccc2s1)N/N=C/c1ccc(OCC(=O)Nc2ccc(Br)cc2)cc1 | LN-229 | MTS | 72 h | 27.8
Cc1ncsc1-c1ccc(CNC(=O)[C@@H]2C[C@@H](O)CN2C(=O)[C@@H](NC(=O)C2(F)CC2)C(C)(C)C)c(OCCOc2ccc(CN3CCN(c4cc(-c5ccccc5O)nnc4N)CC3)cc2)c1 | LNCaP | ATP luminescence | 7 days | 0.0161
Cc1ncsc1-c1ccc([C@H](CC(=O)NCCCCCCNC(=O)c2nc(N3CCc4cccc(C(=O)Nc5nc6ccccc6s5)c4C3)ccc2-c2cnn(CC34CC5CC(CC(C5)C3)C4)c2C)NC(=O)[C@@H]2C[C@@H](O)CN2C(=O)[C@@H](NC(=O)C2(C#N)CC2)C(C)(C)C)cc1 | MOLT-4 | MTS | 48 h | 0.117
N#Cc1ccc(-c2cc(CNc3cccc4cccnc34)on2)cc1 | LN-229 | MTS | 72 h | 27.2
O=C(CSc1nc2ccccc2s1)N/N=C/c1ccc(OCC(=O)Nc2cccc([N+](=O)[O-])c2)cc1 | MOLT-4 | MTS | 72 h | 15.3
CCn1cc(C=C(C#N)C(=O)c2c[nH]c3ccc(OC)cc23)c2ccccc21 | MIA PaCa-2 | MTT | 48 h | 15.5
NS(=O)(=O)c1ccc(-n2nc(C(=O)NN=Cc3ccccc3O)cc2-c2ccccc2)cc1 | PaCa-2 | fluorescence | 48 h | 10.9
Cc1nc(Nc2ncc(C(=O)Nc3c(C)cccc3Cl)s2)cc(N2CC[C@H](O)C2)n1 | SU-DHL-2 | ATP luminescence | 72 h | > 10
COc1ccc(Nc2ncnc3c2ncn3Cc2ccc(C(=O)NO)cc2)cc1 | Jurkat | MTT | 72 h | 0.7
CN(C)C(=O)c1cc2cnc(Nc3ccc(-c4ccc5c(=O)cc(N6CCOCC6)oc5c4)cc3)nc2n1C1CCCC1 | NGP | ATP luminescence | 72 h | 0.21
Cc1ncsc1-c1ccc([C@H](C)NC(=O)[C@@H]2C[C@@H](O)CN2C(=O)[C@@H](NC(=O)CCCCCCCS(=O)(=O)NC(=O)c2nc(N3CCc4cccc(C(=O)Nc5nc6ccccc6s5)c4C3)ccc2-c2cnn(CC34CC5CC(CC(C5)C3)C4)c2C)C(C)(C)C)cc1 | MOLT-4 | MTS | 48 h | 0.0037
NS(=O)(=O)c1ccc(-n2nc(C(=O)NN=Cc3ccc(O)cc3)cc2-c2ccccc2)cc1 | PaCa-2 | fluorescence | 48 h | 8.53
CCn1cc(/C=C(\C#N)C(=O)c2c[nH]c3ccccc23)c2ccccc21 | MIA PaCa-2 | MTT | 48 h | > 40
NS(=O)(=O)c1ccc(-n2nc(C(=O)NN=Cc3cccnc3)cc2-c2ccccc2)cc1 | PaCa-2 | fluorescence | 48 h | 27.8
O=C(CSc1nc2ccccc2s1)N/N=C/c1ccc(OCC(=O)Nc2ccc([N+](=O)[O-])cc2)cc1 | MOLT-4 | MTS | 72 h | > 100
NS(=O)(=O)c1ccc(-n2nc(-c3nnc(S)o3)cc2-c2ccccc2)cc1 | PaCa-2 | fluorescence | 48 h | 34.2
N/C(=N\O)c1ccc(-c2cc(CNc3cccc4cccnc34)on2)cc1 | LN-229 | MTS | 72 h | 15.6
COC(=O)c1cc(C(C)=NNc2nc(-c3cccc4cc[nH]c34)cs2)ccc1O | T47D | MTT | 96 h | 20.8
Cc1nc2c(n1CCCN1CCCCC1)C(=O)c1ccccc1C2=O | MIA PaCa-2 | MTT | – | 14.7
FC(F)(F)c1ccc(-c2cc(CNc3cccc4cccnc34)on2)cc1 | LN-229 | MTS | 72 h | 51.8
COc1cc(C2C3=C(COC3=O)N(CCO)c3cc4c(cc32)CCC4)cc(OC)c1OC (stereo not drawn) | BT-549 | ATP luminescence | 48 h | 0.037
CN1CCC(NC2CCc3[nH]c4c(C(N)=O)ccc(-c5ccccc5Cl)c4c3C2)CC1 (stereo not drawn) | Jurkat | – | 96 h | 0.0193
O=C(CSc1nc2ccccc2s1)N/N=C/c1ccc(OCC(=O)Nc2cccc(Cl)c2)cc1 | MOLT-4 | MTS | 72 h | 7.7

Structure (SMILES) | cell line | technique | time | IC50 [µM]
COc1cc([C@@H]2c3cc4c(cc3[C@@H](O[C@@H]3O[C@@H]5CO[C@@H](C)O[C@H]5[C@H](O)[C@H]3O)[C@H]3COC(=O)[C@H]23)OCO4)cc(OC)c1O | LN-229 | MTS | 72 h | 0.02
CCNC(=O)c1nc(N2CCc3cccc(C(=O)Nc4nc5ccccc5s4)c3C2)ccc1-c1cnn(CC23CC4CC(CC(C4)C2)C3)c1C | MOLT-4 | MTS | 48 h | 0.481
CCCOc1ccc2[nH]cc(C(=O)C(C#N)=Cc3cn(C)c4ccccc34)c2c1 | MIA PaCa-2 | MTT | 48 h | 28.9
CN1C(=O)C(=O)c2cc3c(c4c2c1cc1ccccc14)OCO3 | T47D | MTT | 75 h | 61
O=C(NO)c1ccc(Cn2cnc3c(Nc4cccc([N+](=O)[O-])c4)ncnc32)cc1 | MOLT-4 | MTT | 72 h | 0.92
O=c1cc(OCc2cc(-c3ccccc3)no2)c2ccccc2o1 | LN-229 | MTS | 72 h | > 100
Cc1c(-c2ccc(N3CCc4cccc(C(=O)Nc5nc6ccccc6s5)c4C3)nc2C(=O)O)cnn1CC12CC3CC(C1)CC(C(=O)NCCCCCCCCNc1cccc4c1C(=O)N(C1CCC(=O)NC1=O)C4=O)(C3)C2 (stereo not drawn) | MOLT-4 | MTS | 48 h | 0.0041
O=C(NO)c1ccc(Cn2cnc3c(Nc4ccc(Cl)cc4)ncnc32)cc1 | Jurkat | MTT | 72 h | 0.91
COC[C@H](NC(=O)c1ccn(S(C)(=O)=O)c1)C(=O)Nc1nc(-c2cccc(N3C[C@@H](C)O[C@@H](C)C3)n2)cs1 | LNCaP | ATP luminescence | 7 days | 0.008
FC(F)(F)c1cc(OCc2cc(-c3ccc(Cl)cc3Cl)no2)c2ccccc2n1 | LN-229 | MTS | 72 h | > 100
Cc1c(-c2ccc(N3CCc4cccc(C(=O)Nc5nc6ccccc6s5)c4C3)nc2C(=O)O)cnn1CC12CC3CC(C1)CC(C(=O)NCCCCNc1cccc4c1C(=O)N(C1CCC(=O)NC1=O)C4=O)(C3)C2 (stereo not drawn) | MOLT-4 | MTS | 48 h | 0.0302
FC(F)(F)c1ccc(-c2cc(COc3cc(C(F)(F)F)nc4ccccc34)on2)cc1 | LN-229 | MTS | 72 h | > 100
Cc1ncsc1-c1ccc([C@H](C)NC(=O)[C@@H]2C[C@@H](O)CN2C(=O)[C@@H](NC(=O)CCCCCCCCCS(=O)(=O)NC(=O)c2nc(N3CCc4cccc(C(=O)Nc5nc6ccccc6s5)c4C3)ccc2-c2cnn(CC34CC5CC(CC(C5)C3)C4)c2C)C(C)(C)C)cc1 | MOLT-4 | MTS | 48 h | 0.0119
CCn1cc(C=C(C#N)C(=O)c2c[nH]c3cc(OC)c(OC)cc23)c2ccccc21 | MIA PaCa-2 | MTT | 48 h | 13
Cc1ncsc1-c1ccc([C@H](C)NC(=O)[C@@H]2C[C@@H](O)CN2C(=O)[C@@H](NC(=O)CCCCCCCNC(=O)c2nc(N3CCc4cccc(C(=O)Nc5nc6ccccc6s5)c4C3)ccc2-c2cnn(CC34CC5CC(CC(C5)C3)C4)c2C)C(C)(C)C)cc1 | MOLT-4 | MTS | 48 h | 0.065
CCOc1ccc2[nH]cc(C(=O)C(C#N)=Cc3cn(CC)c4ccccc34)c2c1 | MIA PaCa-2 | MTT | 48 h | 5.8
Nc1ccccc1NC(=O)c1ccc(Cn2cnc3c(Nc4ccc(Cl)cc4)ncnc32)cc1 | MOLT-4 | MTT | 72 h | 0.49
CC(C)C(=O)Nc1ccc([N+](=O)[O-])c(C(F)(F)F)c1 | LNCaP | MTS | 48 h | 99.9
Cc1c(-c2ccc(N3CCc4cccc(C(=O)Nc5nc6ccccc6s5)c4C3)nc2C(=O)NCCCCCCCCNc2cccc3c2C(=O)N(C2CCC(=O)NC2=O)C3=O)cnn1CC12CC3CC(CC(C3)C1)C2 (stereo not drawn) | MOLT-4 | MTS | 48 h | > 2
CN(C)c1ccc(Nc2nc(-c3ccncc3)nc3c2CC(N)CC3)cc1 (stereo not drawn) | DU-145 | MTT | – | 11.5
O=C(NO)c1ccc(Cn2cnc3c(Nc4ccc(Br)cc4F)ncnc32)cc1 | MOLT-4 | MTT | 72 h | 0.53
N#Cc1ccc(-c2cc(COc3cc(=O)oc4ccccc34)on2)cc1 | LN-229 | MTS | 72 h | > 100
COc1cc(C=NNC(=O)c2cc(-c3ccccc3)n(-c3ccc(S(N)(=O)=O)cc3)n2)cc(OC)c1OC | PaCa-2 | fluorescence | 48 h | 22
Nc1ccccc1NC(=O)c1ccc(Cn2cnc3c(Nc4ccc(Br)cc4F)ncnc32)cc1 | MOLT-4 | MTT | 72 h | 0.45
